The nature of data set [1]: folding enthalpy; higher = less favourable; fluorescence melt of hairpins on a sequencing array, two-state fit. The conditions noted are these: sodium 0.088 M. In outline: (§1)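 Folding enthalpy and melting temperature were estimated with bootstrapped two-state fits and combined across four replicates by inverse-variance weighting, with fitted temperatures raised by 9.35 °C to match UV melts. The data were Cy3 fluorescence of library hairpins, with annealed Cy3 and quencher oligos, on a sequenced MiSeq flow cell in 50 mM Na-HEPES pH 8.0, 25 mM NaCl, imaged in 2.5 °C steps up to 60 °C and normalised to pre-quench Cy3 and control constructs.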

Data set [2] can be described thus: melting temperature; fluorescence melt of hairpins on a sequencing array, two-state fit, raised by 9.35 °C to match UV melts. The conditions noted are these: sodium 0.088 M. In outline:
as §1

In the case of GGGTAGGAAACTACCC ((((((....)))))), in data set [1], the folding enthalpy was -124 kJ/mol. For the same sequence, the Tm in data set [2] was 58.8 °C.
For GTGTCGCGAAAGCGCAC (((.(((....)))))), in that order: -78.5 kJ/mol and 56.6 °C.
For the sequence GAATAAGCGAAAGCTTTC (((..(((....)))))), the folding enthalpy in data set [1] was -39.8 kJ/mol. Besides, the Tm in data set [2] worked out at 25.7 °C.
Turning to GTTAAAGGAAACTTTGAC ((.((((....)))).)), in data set [1], the folding enthalpy is -69.9 kJ/mol. Further, in data set [2], the Tm turned out to be 33.2 °C.
For the sequence GCGTAACTACGC ((((....)))), in data set [1], the folding enthalpy was -106 kJ/mol. For the same sequence, the Tm in data set [2] is 57.1 °C.
As to GCGACCGGAAACAGCCGC (((.(.(....).).))), the folding enthalpy in data set [1] is -88.1 kJ/mol. In addition, the Tm in data set [2] came to 32.5 °C.
As for GACGCAGAAATGCGTC ((((((....)))))), in data set [1], the folding enthalpy was -150 kJ/mol. Besides, the Tm in data set [2] was determined as 68.5 °C.
For GTACGACGAAAGTCCTAC (((.(((....))).))), in that order: -55 kJ/mol and 31.9 °C.
With GGTATTCGAAAGAAGACC (((.(((....))).))), in data set [1], the folding enthalpy was -181 kJ/mol. Moreover, in data set [2], the Tm was 50.8 °C.
As for GCCTGGCGAAAGCCTAGC ((..(((....)))..)), the folding enthalpy in data set [1] was -53.5 kJ/mol. Further, the Tm in data set [2] stood at 41 °C.
For the sequence GGCAATGGAAACACTGCC ((((.((....)).)))), the folding enthalpy in data set [1] is -139 kJ/mol. The Tm in data set [2] was determined as 44 °C.
For GCGAGGCGAAAGCCAGGC ((..(((....)))..)), in that order: -54.8 kJ/mol and 56.4 °C.
Take GATCCCAAACGGGATC ((((((....)))))): the folding enthalpy in data set [1] is -148 kJ/mol. Also, the Tm in data set [2] amounted to 59.7 °C.
Consider GGACGCCGAAAGGCTTCC (((.(((....))).))), for which the folding enthalpy in data set [1] was -97.8 kJ/mol. The Tm in data set [2] came out at 53.8 °C.
For GCGACCGGAAACGGTTGC ((.((((....)))).)), in that order: -172 kJ/mol and 64.6 °C.
For GGTTTGCGAAAGCAACC (((.(((....)))))), in that order: -72.2 kJ/mol and 52.4 °C.
Turning to GATCTGCTACCAGATC ((((((....)))))), the folding enthalpy in data set [1] was -157 kJ/mol. Further, in data set [2], the Tm turned out to be 48.8 °C.
On to GATCAGTATCCTGATC ((((((....)))))), for which the folding enthalpy in data set [1] is -139 kJ/mol. Also, in data set [2], the Tm came to 48.7 °C.
GGAATGGCGAAAGCCTCC (((..(((....)))))): in data set [1], the folding enthalpy is -42.8 kJ/mol. Moreover, in data set [2], the Tm came out at 36.7 °C.
Consider GATCACCAGTGTGATC ((((((....)))))), for which the folding enthalpy in data set [1] is -199 kJ/mol. The Tm in data set [2] was determined as 53.3 °C.
Regarding GAAGCCGAAAGGCTTTC ((((((....))).))), in data set [1], the folding enthalpy was -46.3 kJ/mol. In data set [2], the Tm was 54.2 °C.
Regarding GTCGGCGAAAGCCGAGAC ((((((....)))..))), the folding enthalpy in data set [1] is -32.6 kJ/mol. Moreover, the Tm in data set [2] was 55.6 °C.
GCTTGGACGAAAGTCAGC (((..(((....)))))): the folding enthalpy in data set [1] is -69.8 kJ/mol. The Tm in data set [2] is 42.1 °C.
For the sequence GATGATGGAAACATCGTC ((.((((....)))).)), the folding enthalpy in data set [1] was -135 kJ/mol. Moreover, the Tm in data set [2] came to 47.4 °C.
Regarding GCAATGCGAAAGCTGTGC (((..((....))..))), the folding enthalpy in data set [1] was -86.4 kJ/mol. In addition, in data set [2], the Tm turned out to be 48.4 °C.
As for GCGGGGCGAAAGCTGCGC (((..((....))..))), in data set [1], the folding enthalpy is -114 kJ/mol. The Tm in data set [2] amounted to 65.6 °C.
With GCACGCGGAAACGCATGC (((.(((....))).))), in data set [1], the folding enthalpy was -169 kJ/mol. Further, the Tm in data set [2] turned out to be 52.8 °C.
For the sequence GTCGTGGGAAACTACGAC (((((.(....).))))), in data set [1], the folding enthalpy was -156 kJ/mol. In data set [2], the Tm worked out at 53.9 °C.
The like results for GTTTAGCGAAAGCTTAAC (((.(((....))).))) were, in that order, -92.4 kJ/mol and 44.1 °C.
In the case of GCCTAGGCGAAAGCCGGC (((..(((....)))))), the folding enthalpy in data set [1] was -55.7 kJ/mol. For the same sequence, the Tm in data set [2] amounted to 65.8 °C.
Regarding CCTTAGAAATAAGG (((((....))))), the folding enthalpy in data set [1] is -43.8 kJ/mol. The Tm in data set [2] was 28.6 °C.
Take GCTAGCGGAAACACTAGC (((((.(....).))))): the folding enthalpy in data set [1] was -135 kJ/mol. Further, the Tm in data set [2] was found to be 45.7 °C.
In the case of GATCCTTACTAGGATC ((((((....)))))), the folding enthalpy in data set [1] is -153 kJ/mol. Besides, the Tm in data set [2] worked out at 52.4 °C.
Regarding GGACCCGAAAGGGAATCC ((((((....)))..))), in data set [1], the folding enthalpy is -69.9 kJ/mol. In addition, the Tm in data set [2] is 34.6 °C.
GACCACGAAAGTGTTGTC ((((((....)))..))): in data set [1], the folding enthalpy was -78.1 kJ/mol. For the same sequence, in data set [2], the Tm came to 34.4 °C.
With GACTCTGAAAAGAGTC ((((((....)))))), the folding enthalpy in data set [1] is -134 kJ/mol. Further, the Tm in data set [2] is 58 °C.
Take GAACCCGAAAGGGTTTTC ((((((....)))..))): the folding enthalpy in data set [1] was -56.1 kJ/mol. Further, the Tm in data set [2] worked out at 55.9 °C.

Source of the values: the array DNA melting data of Ke et al. (doi:10.1101/2024.01.08.574731).
